≈ marks a conversion by molar mass, not a printed value. Calls of active or inactive are those of the source. No cut-off for these calls is given here.
Key:
Streptococcus pneumoniae = experiment: Antibacterial activity against Streptococcus pneumoniae ATCC 49619 after 20 hrs by CLSI based-broth microdilution method; assay type: functional
In short: (§1)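 Streptococci tested in Brain Heart Infusion broth. Two-fold dilutions from 256 to 0.5 μg/mL, inoculum approx. 5 × 10^5 CFU/mL. Incubated 20 h at 37 °C. MIC is the lowest concentration without visible growth.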

Staphylococcus aureus [1] = experiment: Antibacterial activity against Staphylococcus aureus ATCC 29213 after 20 hrs by CLSI based-broth microdilution method; assay type: functional
In short: (§2)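 Broth microdilution in cation-adjusted Mueller-Hinton broth. Two-fold serial dilutions from 256 μg/mL down to 0.5 μg/mL. Inoculum approx. 5 × 10^5 CFU/mL. Incubated 20 h at 37 °C. MIC taken as the lowest concentration with no observable growth.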

Staphylococcus aureus [2] = experiment: Antibacterial activity against Staphylococcus aureus ATCC 25923 after 20 hrs by CLSI based-broth microdilution method; assay type: functional; in short: as §2
Staphylococcus aureus [3] = experiment: Inhibition of RNA polymerase in Staphylococcus aureus ATCC 29213 assessed as reduction in total RNA level at 1/4 to 1/8 times MIC by fluorimetric method
In short: (§3)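 S. aureus ATCC 29213 master culture started at OD600 0.1 at 37 °C with shaking at 175 rpm. At OD600 0.2 it was split and given compound or control at ¼ and ⅛ MIC, plus a drug-free culture. Cells harvested when the control reached OD600 0.6, with volumes normalized to OD600 0.6 equivalent. DNA and RNA measured by Qubit fluorometry, protein by BCA; triplicate.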

Staphylococcus aureus [4] = experiment: Inhibition of RNA polymerase in Staphylococcus aureus ATCC 29213 assessed as reduction in total protein level at 1/4 to 1/8 times MIC by fluorimetric method
Staphylococcus aureus [5] = experiment: Inhibition of RNA polymerase in Staphylococcus aureus ATCC 29213 assessed as total DNA level at 1/4 to 1/8 times MIC by fluorimetric method; in short: as §3
Clostridioides difficile [6] = experiment: Antibacterial activity against Clostridium difficile ribotype 027 measured after 48 hrs under anaerobic condition by CLSI based-broth microdilution method; assay type: functional
In short: (§4)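 Compounds dissolved in DMSO. Media pre-reduced 3 h in an anaerobic chamber. Colonies from overnight anaerobic GAM agar grown to early log phase in BHI plus 0.5% w/v yeast extract and 0.05% L-cysteine. Adjusted to 0.5 McFarland, diluted 100 μL into 15 mL. Mixed 1:1 with serially diluted agents. Incubated anaerobically at 37 °C, growth read at 48 h, triplicate.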

Clostridioides difficile [7] = experiment: Antibacterial activity against Clostridium difficile ribotype 002 assessed as reduction in bacterial toxin B production at sub-inhibitory concentration incubated for 48 hrs under anaerobic condition by ELISA; assay type: functional, organism-based
In short: (§5)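 Incubated anaerobically at 37 °C for 48 h. Supernatants cleared at 10,000 × g for 2 min. TcdA and TcdB quantified by commercial ELISA, normalized to drug-free control. Duplicate, with technical and biological repeats.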

Clostridioides difficile [8] = experiment: Antibacterial activity against Clostridium difficile ATCC 9689 assessed as reduction in bacterial toxin A production at sub-inhibitory concentration incubated for 48 hrs under anaerobic condition by ELISA; assay type: functional, organism-based; settings: ATCC 9689 = DSM 1296; in short: as §5
Clostridioides difficile [9] = experiment: Antibacterial activity against Clostridium difficile ribotype 027 assessed as reduction in bacterial toxin A production at sub-inhibitory concentration incubated for 48 hrs under anaerobic condition by ELISA; assay type: functional, organism-based; in short: as §5
Streptococcus pyogenes = experiment: Antibacterial activity against Streptococcus pyogenes ATCC 19615 after 20 hrs by CLSI based-broth microdilution method; assay type: functional; in short: as §1
Clostridioides difficile [10] = experiment: Antibacterial activity against Clostridium difficile ATCC 9689 assessed as reduction in bacterial toxin B production at sub-inhibitory concentration incubated for 48 hrs under anaerobic condition by ELISA; assay type: functional, organism-based; settings: ATCC 9689 = DSM 1296; in short: as §5
Clostridioides difficile [11] = experiment: Antibacterial activity against Clostridium difficile ATCC 9689 after measured 48 hrs under anaerobic condition by CLSI based-broth microdilution method; assay type: functional; settings: ATCC 9689 = DSM 1296; in short: as §4
Clostridioides difficile [12] = experiment: Antibacterial activity against Clostridium difficile ribotype 027 assessed as reduction in bacterial toxin B production at sub-inhibitory concentration incubated for 48 hrs under anaerobic condition by ELISA; assay type: functional, organism-based; in short: as §5
Clostridioides difficile [13] = experiment: Antibacterial activity against Clostridium difficile ribotype 002 assessed as reduction in bacterial toxin A production at sub-inhibitory concentration incubated for 48 hrs under anaerobic condition by ELISA; assay type: functional, organism-based; in short: as §5
[14] = Antibacterial activity against Staphylococcus saprophyticus ATCC 15305 after 20 hrs by CLSI based-broth microdilution method; assay type: functional, Staphylococcus saprophyticus subsp. saprophyticus; in short: as §2
Streptococcus agalactiae = experiment: Antibacterial activity against Streptococcus agalactiae ATCC 12386 after 20 hrs by CLSI based-broth microdilution method; assay type: functional; in short: as §1
Clostridioides difficile [15] = experiment: Antibacterial activity against Clostridium difficile ribotype 002 measured after 48 hrs under anaerobic condition by CLSI based-broth microdilution method; assay type: functional; in short: as §4
[16] = test system: Staphylococcus epidermidis; experiment: Antibacterial activity against Staphylococcus epidermidis ATCC 12228 after 20 hrs by CLSI based-broth microdilution method; assay type: functional; in short: as §2
Enterococcus faecalis = experiment: Antibacterial activity against Enterococcus faecalis ATCC 19433 after 20 hrs by CLSI based-broth microdilution method; assay type: functional
In short: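 Broth microdilution MIC. Two-fold serial dilutions from 256 μg/mL down to 0.5 μg/mL. Inoculum approx. 5 × 10^5 CFU/mL. Read after 20 h at 37 °C. MIC is the lowest concentration with no observable growth.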

Compound	MIC (Streptococcus pneumoniae) [µg/mL]	MIC (Staphylococcus aureus [1]) [µg/mL]	MIC (Staphylococcus aureus [2]) [µg/mL]	further results
O=C(O)c1ccc(C(F)(F)F)cc1Cc1ccc(Sc2ccc(Cl)c(Cl)c2)c([N+](=O)[O-])c1	1 (≈ 1.99 µM)			
O=C(O)c1ccc(F)cc1Cc1ccc(Sc2ccc(Cl)c(Cl)c2)c([N+](=O)[O-])c1	4 (≈ 8.84 µM)	8 (≈ 17.7 µM)	8 (≈ 17.7 µM)	
COc1ccccc1C(=O)c1ccc(Sc2ccc(Cl)c(Cl)c2)c([N+](=O)[O-])c1	> 256	> 256	> 256	
COc1ccc(C(=O)O)c(C(=O)c2ccc(Sc3ccc(Cl)c(Cl)c3)c([N+](=O)[O-])c2)c1	8 (≈ 16.7 µM)	8 (≈ 16.7 µM)	16 (≈ 33.5 µM)	
CO[C@H]1/C=C/O[C@@]2(C)Oc3c(C)c(O)c4c(O)c(c(/C=N/N5CCN(C)CC5)c(O)c4c3C2=O)NC(=O)/C(C)=C\C=C\[C@H](C)[C@H](O)[C@@H](C)[C@@H](O)[C@@H](C)[C@H](OC(C)=O)[C@@H]1C				inhibition (Staphylococcus aureus [3]): Active; inhibition (Staphylococcus aureus [4]): inactive; inhibition (Staphylococcus aureus [5]): inactive
COc1ccc(C(=O)O)c(Cc2ccc(Sc3ccc(Cl)c(Cl)c3)c([N+](=O)[O-])c2)c1	8 (≈ 17.2 µM)	8 (≈ 17.2 µM)	16 (≈ 34.5 µM)	
O=C(O)c1ccc(Cl)cc1C(=O)c1ccc(Sc2ccc(Cl)c(Cl)c2)c([N+](=O)[O-])c1	8 (≈ 16.6 µM)	8 (≈ 16.6 µM)	8 (≈ 16.6 µM)	
Nc1ccccc1Sc1ccc(C(=O)c2ccccc2C(=O)O)cc1[N+](=O)[O-]	256 (≈ 649 µM)			
COc1ccccc1Cc1ccc(Sc2ccc(Cl)c(Cl)c2)c([N+](=O)[O-])c1	> 256	> 256	> 256	
O=C(O)c1cc(C(F)(F)F)ccc1C(=O)c1ccc(Sc2ccc(Cl)c(Cl)c2)c([N+](=O)[O-])c1	4 (≈ 7.75 µM)	8 (≈ 15.5 µM)	16 (≈ 31 µM)	
O=C(O)c1cccc(C(=O)c2ccc(Sc3ccc(Cl)c(Cl)c3)c([N+](=O)[O-])c2)c1	> 256	32 (≈ 71.4 µM)	> 256	
Cc1ccc(C(=O)O)c(Cc2ccc(Sc3ccc(Cl)c(Cl)c3)c([N+](=O)[O-])c2)c1	4 (≈ 8.92 µM)	4 (≈ 8.92 µM)	4 (≈ 8.92 µM)	
O=C(O)c1ccccc1Cc1ccc(Sc2ccc(Cl)c(Cl)c2)c([N+](=O)[O-])c1	16 (≈ 36.8 µM)	16 (≈ 36.8 µM)	16 (≈ 36.8 µM)	
O=C(O)c1cccc(Cc2ccc(Sc3ccc(Cl)c(Cl)c3)c([N+](=O)[O-])c2)c1	> 256	> 256	> 256	
O=C(O)c1cc(Cl)ccc1C(=O)c1ccc(Sc2ccc(Cl)c(Cl)c2)c([N+](=O)[O-])c1	8 (≈ 16.6 µM)	4 (≈ 8.29 µM)	8 (≈ 16.6 µM)	
O=C(O)c1ccccc1C(=O)c1ccc(Sc2ccc(Cl)c(Cl)c2)c([N+](=O)[O-])c1	8 (≈ 17.8 µM)	16 (≈ 35.7 µM)	16 (≈ 35.7 µM)	
CN[C@H](CC(C)C)C(=O)N[C@H]1C(=O)N[C@@H](CC(N)=O)C(=O)N[C@H]2C(=O)N[C@H]3C(=O)N[C@H](C(=O)N[C@H](C(=O)O)c4cc(O)cc(O)c4-c4cc3ccc4O)[C@H](O)c3ccc(c(Cl)c3)Oc3cc2cc(c3O[C@@H]2O[C@H](CO)[C@@H](O)[C@H](O)[C@H]2O[C@H]2C[C@](C)(N)[C@H](O)[C@H](C)O2)Oc2ccc(cc2Cl)[C@H]1O [VANCOMYCIN]				MIC (Clostridioides difficile [6]): 2 µg/mL (≈ 1.38 µM); Activity (Clostridioides difficile [7]): inactive; Activity (Clostridioides difficile [8]): inactive; Activity (Clostridioides difficile [9]): inactive; MIC (Streptococcus pyogenes): 1 µg/mL (≈ 0.69 µM); Activity (Clostridioides difficile [10]): inactive; MIC (Clostridioides difficile [11]): 4 µg/mL (≈ 2.76 µM); Activity (Clostridioides difficile [12]): inactive; Activity (Clostridioides difficile [13]): inactive; MIC [14]: 0.25 µg/mL (≈ 0.173 µM); MIC (Streptococcus agalactiae): 2 µg/mL (≈ 1.38 µM); MIC (Clostridioides difficile [15]): 2 µg/mL (≈ 1.38 µM); MIC [16]: 0.5 µg/mL (≈ 0.345 µM); MIC (Enterococcus faecalis): 1 µg/mL (≈ 0.69 µM)
O=C(O)c1cc(Cl)ccc1Cc1ccc(Sc2ccc(Cl)c(Cl)c2)c([N+](=O)[O-])c1	4 (≈ 8.53 µM)	8 (≈ 17.1 µM)	8 (≈ 17.1 µM)	
CCc1c(Cl)c(O)c(Cl)c(O)c1C(=O)O[C@H]1[C@H](O)[C@H](OC)[C@H](OC/C2=C\C=C\C[C@H](O)/C(C)=C/[C@H](CC)[C@@H](O[C@@H]3OC(C)(C)[C@@H](OC(=O)C(C)C)[C@H](O)[C@@H]3O)/C(C)=C/C(C)=C/C[C@@H]([C@@H](C)O)OC2=O)O[C@@H]1C				Activity (Clostridioides difficile [7]): Dose-dependent effect; Activity (Clostridioides difficile [8]): Dose-dependent effect; Activity (Clostridioides difficile [9]): Dose-dependent effect; Activity (Clostridioides difficile [10]): Dose-dependent effect; Activity (Clostridioides difficile [12]): Dose-dependent effect; Activity (Clostridioides difficile [13]): Dose-dependent effect
O=C(O)c1ccc(F)cc1C(=O)c1ccc(Sc2ccc(Cl)c(Cl)c2)c([N+](=O)[O-])c1	8 (≈ 17.2 µM)	8 (≈ 17.2 µM)	16 (≈ 34.3 µM)	
O=C(O)c1cc(C(F)(F)F)ccc1Cc1ccc(Sc2ccc(Cl)c(Cl)c2)c([N+](=O)[O-])c1	2 (≈ 3.98 µM)	8 (≈ 15.9 µM)		
O=C(O)c1ccc(Cl)cc1Cc1ccc(Sc2ccc(Cl)c(Cl)c2)c([N+](=O)[O-])c1	2 (≈ 4.27 µM)	8 (≈ 17.1 µM)	8 (≈ 17.1 µM)	
